Source: ChEMBL document CHEMBL1156196, “'Click chemistry' synthesis of a library of 1,2,3-triazole-substituted galactose derivatives and their evaluation against Trypanosoma cruzi and its cell surface trans-sialidase” (Bioorg Med Chem, 2010)
Active and inactive are the calls of the source. No cut-off for these calls is given here.

What was measured:
[1] = test system: Trypanosoma cruzi; experiment: Inhibition of Trypanosoma cruzi recombinant trans-sialidase at 1 mM after 10 mins by MUNANA continuous fluorimetric assay
Summary of the method: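 Recombinant His-tagged 70 kDa TcTS, truncated to drop the C-terminal repeats and keep the catalytic N-terminal domain. Enzyme and inhibitor were preincubated 10 min at 26 °C in phosphate buffer pH 7.4. MuNANA (assay concentration 0.1 mM) was then added, and released methylumbelliferone fluorescence was read after 10 min (ex 360, em 460 nm). Run in duplicate.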

[2] = test system: Trypanosoma cruzi; experiment: Inhibition of Trypanosoma cruzi recombinant trans-sialidase at 0.5 mM after 10 mins by MUNANA continuous fluorimetric assay
Summary of the method: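 Same His-tagged truncated recombinant TcTS (catalytic N-terminal domain) in phosphate buffer pH 7.4. Samples were dissolved in water with 0.6% DMSO and tested at 0.5 mM. Preincubation was 10 min at 26 °C, then 0.1 mM MuNANA was added. Mu fluorescence was read at 10 min (ex 360, em 460 nm), in duplicate.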

[3] = Cytotoxicity against mouse splenocytes after 24 hrs using propidium iodide staining by FACS analysis; type: cell-based; details: splenocyte
Summary of the method: (§1)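 Spleen cells from C57BL/6 mice were mechanically dissociated and given red-cell lysis for 4 min in Tris-HCl pH 7.5/NH₄Cl. They were plated at 5 × 10⁵ cells/well with test compounds (maximum 0.25 mM for less soluble ones) for 24 h at 37 °C, 5% CO₂. 0.5% Tween 20 was the death control. Cells were stained with 10 µg/mL propidium iodide.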

[4] = test system: Trypanosoma cruzi; experiment: Antitrypanosomal activity against Trypanosoma cruzi Y at < 100 uM after 24 hrs; type: functional, organism-based
Summary of the method: (§2)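 Y-strain trypomastigotes from LLC-MK₂ cultures, 6.5 × 10⁶ parasites/ml in RPMI with 10% FBS. Exposure included 750, 500, 250 and 100 µM at 37 °C, 5% CO₂. Poorly water-soluble compounds needed 0.6% DMSO and were capped at 0.75 mM. Benznidazole was the reference drug. Viability was measured by counting motile forms after 24 h.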

[5] = Cytotoxicity against mouse splenocytes at 50 to 100 uM after 24 hrs using propidium iodide staining by FACS analysis; type: cell-based; details: splenocyte; summary of the method: as §1
[6] = test system: Trypanosoma cruzi; experiment: Antitrypanosomal activity against Trypanosoma cruzi Y at > 100 uM after 24 hrs; type: functional; summary of the method: as §2
[7] = in the assay text read “in the low 100s of uM range” for “at < 100 uM”

For `CO[C@@H]1O[C@H](Cn2cc(-c3cccc(C(F)(F)F)c3)nn2)[C@H](O)[C@H](O)[C@H]1O`, the inhibition [1] was 3%.

In the case of `OC[C@H]1O[C@@H](n2cc(-c3ccc(C(F)(F)F)cc3)nn2)[C@H](O)[C@@H](O)[C@H]1O`, the inhibition [2] is reported as 9% and the Activity [3] is reported as “Toxic”.

With `CCC(O)c1cn(C[C@H]2O[C@@H](OC)[C@H](O)[C@@H](O)[C@H]2O)nn1` (mixture of isomers) the inhibition [1] was 29% and the Activity [3] was “Non-toxic”.

`CC(O)Cc1cn([C@@H]2O[C@H](CO)[C@H](O)[C@H](O)[C@H]2O)nn1` (single isomer, unassigned) showed an inhibition [1] of 14%.

Compound `CO[C@@H]1O[C@H](Cn2cc(-c3cccnc3)nn2)[C@H](O)[C@H](O)[C@H]1O` has an inhibition [1] of 20%.

Work on `OCc1cn([C@@H]2O[C@H](CO)[C@H](O)[C@H](O)[C@H]2O)nn1` yielded an inhibition [1] of 11%.

`Cc1ncc(COP(=O)(O)O)c(C=O)c1O` showed an inhibition [1] of 65%.

Compound `CO[C@@H]1O[C@H](Cn2cc(CO)nn2)[C@H](O)[C@H](O)[C@H]1O` has an inhibition [1] of 28%.

For `OC[C@H]1O[C@@H](n2cc(COCC3CO3)nn2)[C@H](O)[C@@H](O)[C@H]1O` (mixture of isomers), the inhibition [1] was 27% and the Activity [3] was “Non-toxic”.

`O=C1c2ccccc2C(=O)N1Cc1cn([C@@H]2O[C@H](CO)[C@H](O)[C@H](O)[C@H]2O)nn1` showed an inhibition [1] of 25%.

With `OC[C@H]1O[C@@H](n2cc(-c3ccccn3)nn2)[C@H](O)[C@@H](O)[C@H]1O` the inhibition [1] was 13% and the Activity [3] was “Non-toxic”.

`CO[C@@H]1O[C@H](Cn2cc(-c3ccccc3C(F)(F)F)nn2)[C@H](O)[C@H](O)[C@H]1O` showed an inhibition [1] of 11%.

With `CO[C@@H]1O[C@H](Cn2cc(-c3ccc(N)cc3)nn2)[C@H](O)[C@H](O)[C@H]1O` the inhibition [1] was 34%.

For `CO[C@@H]1O[C@H](Cn2cc(-c3ccccc3N)nn2)[C@H](O)[C@H](O)[C@H]1O`, the inhibition [1] was 24%.

Work on `OC[C@H]1O[C@@H](n2cc(-c3ccccc3)nn2)[C@H](O)[C@@H](O)[C@H]1O` yielded an inhibition [1] of 15%.

Compound `CO[C@@H]1O[C@H](Cn2cc(COCC3CO3)nn2)[C@H](O)[C@H](O)[C@H]1O` (mixture of isomers) has an inhibition [1] of 25%.

With `CO[C@@H]1O[C@H](Cn2cc(-c3ccc(Br)cc3)nn2)[C@H](O)[C@H](O)[C@H]1O` the inhibition [2] was 3% and the Activity [3] was “Toxic”.

In the case of `OCCCCc1cn([C@@H]2O[C@H](CO)[C@H](O)[C@H](O)[C@H]2O)nn1`, the inhibition [1] is reported as 26%.

In the case of `CO[C@@H]1O[C@H](Cn2cc(CN(C)Cc3ccccc3)nn2)[C@H](O)[C@H](O)[C@H]1O`, the Activity [4] is reported as “Active”, the inhibition [1] is reported as 17% and the Activity [3] is reported as “Non-toxic”.

For `CO[C@@H]1O[C@H](Cn2cc(-c3ccc(C(F)(F)F)cc3)nn2)[C@H](O)[C@H](O)[C@H]1O`, the Activity [5] was 50%, the inhibition [2] was 10% and the Activity [4, 7] was “Active”. The Activity [3] was “Toxic”.

`CO[C@@H]1O[C@H](Cn2cc(-c3ccccc3Br)nn2)[C@H](O)[C@H](O)[C@H]1O` showed an inhibition [1] of 29%.

In the case of `CO[C@@H]1O[C@H](Cn2cc(-c3ccccn3)nn2)[C@H](O)[C@H](O)[C@H]1O`, the inhibition [1] is reported as 14%.

Compound `O=C(O)CCCc1cn([C@@H]2O[C@H](CO)[C@H](O)[C@H](O)[C@H]2O)nn1` has an inhibition [1] of 10%.

For `COC(=O)c1cn([C@@H]2O[C@H](CO)[C@H](O)[C@H](O)[C@H]2O)nn1`, the inhibition [1] was 28%.

Work on `CO[C@@H]1O[C@H](Cn2cc(CC(C)O)nn2)[C@H](O)[C@H](O)[C@H]1O` (mixture of isomers) yielded an inhibition [1] of 10%.

For `CO[C@@H]1O[C@H](Cn2cc(CCc3ccccc3)nn2)[C@H](O)[C@H](O)[C@H]1O`, the inhibition [1] was 14%.

With `CO[C@@H]1O[C@H](Cn2cc(CCCC(=O)O)nn2)[C@H](O)[C@H](O)[C@H]1O` the inhibition [1] was “inactive”.

`CO[C@@H]1O[C@H](Cn2cc(-c3ccccc3)nn2)[C@H](O)[C@H](O)[C@H]1O` gave an inhibition [1] of 14%.

In the case of `CO[C@@H]1O[C@H](Cn2cc(CCCCO)nn2)[C@H](O)[C@H](O)[C@H]1O`, the inhibition [1] is reported as 27%.

Work on `OC[C@H]1O[C@@H](n2cc(-c3cccc(C(F)(F)F)c3)nn2)[C@H](O)[C@@H](O)[C@H]1O` yielded an inhibition [1] of 31%.

In the case of `Nc1ccc(-c2cn([C@@H]3O[C@H](CO)[C@H](O)[C@H](O)[C@H]3O)nn2)cc1`, the Activity [4, 7] is reported as “Active”, the inhibition [1] is reported as 19% and the Activity [3] is reported as “Non-toxic”.

With `OC[C@H]1O[C@@H](n2cc(-c3ccccc3Br)nn2)[C@H](O)[C@@H](O)[C@H]1O` the inhibition [1] was 33%.

In the case of `OC[C@H]1O[C@@H](n2cc(-c3cccnc3)nn2)[C@H](O)[C@@H](O)[C@H]1O`, the Activity [5] is reported as 50%, the inhibition [2] is reported as 15% and the Activity [3] is reported as “Toxic”.

`CO[C@@H]1O[C@H](Cn2cc(Cc3ccccc3)nn2)[C@H](O)[C@H](O)[C@H]1O` gave an inhibition [1] of 29%.

With `OC[C@H]1O[C@@H](n2cc(-c3ccccc3C(F)(F)F)nn2)[C@H](O)[C@@H](O)[C@H]1O` the inhibition [1] was 14%.

With `CC(=O)N[C@H]1[C@H]([C@H](O)[C@H](O)CO)OC(C(=O)O)=C[C@@H]1O` the inhibition [1] was 33%.

With `OC[C@H]1O[C@@H](n2cc(-c3ccc(Br)cc3)nn2)[C@H](O)[C@@H](O)[C@H]1O` the Activity [5] was 50%, the inhibition [2] was “inactive” and the Activity [3] was “Active”.

With `CN(Cc1ccccc1)Cc1cn([C@@H]2O[C@H](CO)[C@H](O)[C@H](O)[C@H]2O)nn1` the inhibition [1] was 22%.

In the case of `Nc1ccccc1-c1cn([C@@H]2O[C@H](CO)[C@H](O)[C@H](O)[C@H]2O)nn1`, the inhibition [1] is reported as 30% and the Activity [3] is reported as “Non-toxic”.

Compound `COC(=O)c1cn(C[C@H]2O[C@@H](OC)[C@H](O)[C@@H](O)[C@H]2O)nn1` has an inhibition [1] of 30%.

In the case of `CCC(O)c1cn([C@@H]2O[C@H](CO)[C@H](O)[C@H](O)[C@H]2O)nn1` (single isomer, unassigned), the inhibition [1] is reported as 13%.

For `CO[C@@H]1O[C@H](Cn2cc(CN3C(=O)c4ccccc4C3=O)nn2)[C@H](O)[C@H](O)[C@H]1O`, the inhibition [2] was 11%.

Compound `OC[C@H]1O[C@@H](n2cc(Cc3ccccc3)nn2)[C@H](O)[C@@H](O)[C@H]1O` has an Activity [5] of 50%, an Activity [6] of 50% and an inhibition [1] of 37%. For the same compound, the Activity [3] was “Active”.

With `OC[C@H]1O[C@@H](n2cc(CCc3ccccc3)nn2)[C@H](O)[C@@H](O)[C@H]1O` the inhibition [1] was 16% and the Activity [3] was “Toxic”.

In the case of `OCCCc1cn([C@@H]2O[C@H](CO)[C@H](O)[C@H](O)[C@H]2O)nn1`, the inhibition [1] is reported as 27%.

For `CO[C@@H]1O[C@H](Cn2cc(CCCO)nn2)[C@H](O)[C@H](O)[C@H]1O`, the inhibition [1] was 24% and the Activity [3] was “Non-toxic”.
